Only a selection was taken, and hits are over-represented in it overall.
HCT116 bCat-KO = beta-catenin-lacking colon tumor cell growth suppression; hit rate 1.5% among 140,000; HCT116 beta-catenin knockout viability, CellTiter-Glo, 60 h; active compounds read low; viability, % at 10 µM;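 active = viability at or under a set limit, the compound median less 4 SD, cut at about 6% in these data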;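 note: 0% = Hyamine 1622 control at 20 µM and 100% = untreated cell control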
HUVEC inhibit = human endothelial cell proliferation inhibition. HUVEC proliferation, CellTiter-Glo luminescence, 72 h; active compounds read low. hit rate 1.1% among 86,000. viability, % at 10 µM (by protocol). AID 648;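 active = viability at or below 30%; inactive = viability above 30%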;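 note: 100% = median luminescence of DMSO-only cell control wells on each plate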
H69AR growth 86K = growth inhibitors of human H69AR lung tumor cells. H69AR lung tumor viability, ATP luminescence, 72 h; active compounds read low. viability, % at 10 µM. hit rate 6% among 85,000;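 active = viability at or below 40%; inactive = viability above 40%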;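 note: multidrug resistant small cell line overexpressing MRP-1 efflux transporter; 100% = mean luminescence of untreated control wells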
Fibroblast inh = blocks proliferation of human lung fibroblasts. viability, % at 10 µM. hit rate 1.1% among 85,000. LL 47 human lung fibroblast viability, ATP luminescence; active compounds read low;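 active = viability at or below 50% in the single dose screen; inactive = viability above 50%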;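 note: compound exposure lasted 72 h before the ATP readout; 100% = median luminescence of untreated cell-only wells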
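Benchmarks: Cell-only wells, no compound | Test system: LL 47 human lung fibroblasts, passage 12 or lower | Input: 1,150 cells/well | Measured by: CellTiter-Glo luminescence measuring cellular ATP | Medium: IMEM, 15% FBS supplement | Schedule: Overnight attachment after seeding, then 72 h compound exposure at 37 °C | Doses: Compound addition at 0.1% DMSO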
HCT116 PTEN-null = PTEN-deleted cell growth suppression; HCT116 PTEN-null viability, CellTiter-Glo, 60 h; active compounds read low; viability, % at 10 µM; hit rate 1.2% among 140,000;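 active = viability at or below a set limit, 4 SD under the median of all tested compounds, cut at about 3.7% in these data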;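 note: PTEN knockout HCT116 line with beta catenin targeted HCT116 as companion control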
* marks the source's active call; other numbers are inactive results; x = no result shown.

SMILES	HCT116 bCat-KO	HUVEC inhibit	H69AR growth 86K	Fibroblast inh	HCT116 PTEN-null
COc1cccc(NC(=O)Cn2cc(C#N)c3ccccc32)c1	97	94	65	101	99
CCOC(=O)N1CCN(C(=O)c2ccc3c(=O)n(Cc4ccc(Cl)cc4)c(=S)[nH]c3c2)CC1	68	53	13*	93	64
Cc1ccc(Cl)cc1NC(=O)CCn1cccc1	76	96	98	109	82
O=C1c2ccccc2-c2onc3c(Oc4ccccc4)cc(O)c1c23	68	63	25*	89	77
CCOC(=O)c1cc(NC(=O)CSCCO)ccc1Cl	88	105	15*	97	91
c1ccc2c(N3CCCCC3)nc(N3CCCCC3)nc2c1	58	77	54	95	51
Cc1ccccc1-c1cc(C(=O)Nc2sc(C)c(C)c2C(N)=O)c2ccccc2n1	65	x	x	x	53
O=C1C2CCCN2C(c2ccc(F)c(F)c2)N1c1cccc(Cl)c1 (stereo not drawn)	92	96	102	104	93
CCC1CCCCN1S(=O)(=O)c1ccc(C(=O)Nc2nnc(-c3ccccc3Cl)o2)cc1 (stereo not drawn)	16	57	20*	64	16
CC(C)C1N=C(c2ccc3c(c2)OCO3)CC(c2ccccc2O)N1 (stereo not drawn)	5.8*	59	2.1*	56	8
c1ccc(Nc2c3c(nc4ncnn24)CCC3)cc1	89	83	87	89	94
Cc1nc2c(c(=O)n1CC1CCCO1)c1nc3ccccc3nc1n2CCC(C)C (stereo not drawn)	x	84	93	90	x
COc1ccccc1CNC(=O)CSc1nc(N)c(C#N)c(-c2cccs2)c1C#N	81	87	57	94	85
CCN(CC)S(=O)(=O)c1cccc(C(=O)Nc2ccc(C#N)cc2)c1	17	86	80	x	19
CCc1ccc(NC(=O)CSc2nc3ccccc3c(=O)n2CCCC(=O)N2CCCC2)cc1	52	55	30*	74	55
Cc1ccc(-n2[nH]c3c4c(ccc3c2=O)C(=O)c2ccccc2C4=O)cc1	104	x	x	x	105
Cc1cccc(NC(=O)c2sc3nc(-c4ccc(F)cc4)cn3c2C)n1	73	63	90	115	63
O=C(c1cc2n(n1)C(C(F)(F)F)CC(c1ccco1)N2)N1CCN(c2ccccn2)CC1 (stereo not drawn)	98	98	96	106	101
O=C(CCSc1nc2ccccc2s1)N/N=C/c1c(O)ccc2ccccc12	4.6*	x	x	x	3.2*
O=C(N/N=C/C=C/c1ccccc1)c1cccc(Br)c1	59	80	37*	77	57
O=C1c2cccnc2C(O)N1Cc1cccs1 (stereo not drawn)	93	96	88	96	105
Cn1c(=O)[nH]c(=O)c2c1nc(N1CCN(Cc3ccccc3)CC1)n2CCCc1ccccc1	5.6*	85	71	93	6
COc1ccccc1NC(=O)c1nc[nH]c1C(=O)Nc1ccccc1OC	83	95	39*	91	82
CN(C)c1ccc(-c2nn3c(-c4ccc(Cl)cc4Cl)nnc3s2)cc1	34	45	14*	85	35
Cc1cc(C)nc(-n2nc(C)cc2NC(=O)CNC2CCCCC2)n1	95	98	59	90	91
SMILES	HCT116 bCat-KO	HUVEC inhibit	H69AR growth 86K	Fibroblast inh	HCT116 PTEN-null
O=C(c1cc(C2CC2)nc2ccc(Br)cc12)N1N=C(C(F)F)CC1(O)C(F)F (stereo not drawn)	19	29*	17*	54	6
Cc1ccc(-n2nc(C(=O)N3CCN(C)CC3)c3c4ccccc4n(C)c3c2=O)cc1	x	89	82	97	x
Cc1sc(NC(=O)c2cc(-c3ccc(Cl)cc3)nc3ccccc23)c(C(N)=O)c1C	3.9*	x	x	x	1.0*
COc1cccc(Oc2cn[nH]c2-c2ccc(OC)cc2O)c1	94	51	8.1*	94	88
Cc1ccc2c(n1)sc1c(-c3ccc(Br)cc3)c(C#N)c(N)nc12	9	x	x	x	3.2*
S=c1[nH]ncn1/N=C/c1cccc(Oc2ccccc2)c1	107	81	1.7*	100	107
CCOC(=O)c1cn(-c2ccccc2)nc1-c1ccncc1	65	88	88	95	60
Cc1c(C(=O)NC2CC2)oc2ccc(S(=O)(=O)N3CCCCCC3)cc12	72	104	59	89	76
CCOc1cc(/C=N/NC(N)=O)cc(Br)c1OCC(=O)Nc1ccccc1C	78	x	x	x	79
Cc1cccc(NC(=O)CSc2nnc([C@@H]3CCCN3C(=O)OC(C)(C)C)o2)c1C	97	76	1.4*	91	99
N#CC1=C2SCC(O)(c3ccccc3)N2C(=O)CC1c1ccccc1 (stereo not drawn)	20	40	24*	47*	23
CCCCSc1nc2c(cnn2-c2ccc(Cl)cc2)c(=O)[nH]1	97	87	51	88	78
COc1cc(/C=C(\C#N)C(=O)NC2CCCCC2C)ccc1OS(=O)(=O)c1ccc(C)cc1 (stereo not drawn)	0.8*	x	x	x	1.0*
Cc1cc(C)c2c(=O)n(CC(=O)N3CCC(Cc4ccccc4)CC3)sc2n1	1.4*	90	4.8*	65	9
Cn1c(=O)oc2cc(S(=O)(=O)N3CCCc4ccccc43)ccc21	15	48	23*	50	15
COc1cccc2sc(Nc3nnc(-c4cccs4)o3)nc12	2.6*	2.8*	23*	41*	8
Cc1nn(-c2ccccc2)c2sc(C(=O)NC3CC3)cc12	83	91	95	90	84
Cc1ccc(C)c(NC2=C(Cl)C(=O)OC2OC(=O)c2ccco2)c1 (stereo not drawn)	76	79	9.4*	91	72
CCc1ccc(-n2nc3ccc(NC(=O)c4ccc5c(c4)OCO5)cc3n2)cc1	78	76	20*	91	75
O=[N+]([O-])c1ccc(/C=N/Nc2nc(-c3ccccc3)c3cc(Br)ccc3n2)o1	1.7*	x	x	x	1.4*
CCOC(=O)c1cccc(NC(=O)CSc2nc3ccccc3c(=O)n2CCOC)c1	67	89	59	95	58
Cc1ccc(CNC(=O)C2CC(=O)OC23CCCC3)c(C)c1 (stereo not drawn)	94	95	91	99	106
Cc1ccc(-n2nnnc2-c2cnn(-c3cccc(F)c3)c2C(F)(F)F)cc1	70	106	97	91	77
CC(C)(C)c1ccc(C(=O)CC(=O)c2cc(Cl)ccc2O)cc1	29	7.6*	25*	46*	24
Cc1cc(C)n(/N=C/c2cccc([N+](=O)[O-])c2)c(=O)c1	101	x	x	x	102
COc1ccc(C2C(C(=O)N3CCOCC3)=C(C)NC3=C2C(=O)CC(C)(C)C3)cc1O (stereo not drawn)	99	100	96	99	91
Cc1cc(Br)ccc1OCCCCNCCO	68	x	x	x	67
COC(=O)c1ccc2c(c1O)C(=O)c1ccccc1C2=O	4.5*	x	x	x	2.8*
C/C(=N\NC(=O)CCCNc1ccc(C)cc1)c1ccccn1	5.8*	x	x	x	5
